System: Fibroblast
Experiment: Multiplex assay against human fibroblast
Format: toxicity, cell-based
In short: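 At seeding, live cells were stained with Hoechst33342, BioTracker Green Microtubule Cytoskeleton Dye, MitoTracker Red and Annexin V Alexa Fluor 680. After compound addition they were imaged on a CQ1 microscope at 37°C and 5% CO2, and CellPathfinder machine-learning gating sorted them into Hoechst high-intensity objects or normal cells, with normal cells further split into healthy, pyknosed or fragmented nuclei and pyknosed cells into mitotic or apoptotic. Tubulin, mitochondrial-mass and membrane-permeability phenotypes are given as per cents of cells with healthy nuclei.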

[1] = 12 h, 1 µM, compound concentration 1 uM, replicate 1
[2] = 12 h, 1 µM, compound concentration 1 uM, replicate 2
[3] = 12 h, 10 µM, compound concentration 10 uM, replicate 1
[4] = 12 h, 10 µM, compound concentration 10 uM, replicate 2
[5] = 24 h, 1 µM, compound concentration 1 uM, replicate 1
[6] = 24 h, 1 µM, compound concentration 1 uM, replicate 2
[7] = 24 h, 10 µM, compound concentration 10 uM, replicate 1
[8] = 24 h, 10 µM, compound concentration 10 uM, replicate 2
[9] = 48 h, 1 µM, compound concentration 1 uM, replicate 1
[10] = 48 h, 1 µM, compound concentration 1 uM, replicate 2
[11] = 48 h, 10 µM, compound concentration 10 uM, replicate 1
[12] = 48 h, 10 µM, compound concentration 10 uM, replicate 2

Compound: Cc1ccc(C(C)(O)c2nc3ccccc3s2)c(C)c1 (centres undefined)
- Population Apoptotic (%) [1]: 50%
- Population Fragmented Nuclei (%) [1]: 8%
- Population Healthy Nuclei (%) [1]: 78%
- Population Hoechst High Intensity Objects (%) [1]: 0%
- Population Membrane Permeable-Phenotype (%) [1]: 0%
- Population Mitochondria Different-Phenotype (%) [1]: 5%
- Population Mitotic Cells (%) [1]: 50%
- Population Normal (%) [1]: 99%
- Population Pyknosed Nuclei (%) [1]: 12%
- Population Tubulin-Different-Phenotype (%) [1]: 29%
- Total Cell Count [1]: 125
- Population Apoptotic (%) [2]: 44%
- Population Fragmented Nuclei (%) [2]: 22%
- Population Healthy Nuclei (%) [2]: 48%
- Population Hoechst High Intensity Objects (%) [2]: 5%
- Population Membrane Permeable-Phenotype (%) [2]: 3%
- Population Mitochondria Different-Phenotype (%) [2]: 6%
- Population Mitotic Cells (%) [2]: 56%
- Population Normal (%) [2]: 95%
- Population Pyknosed Nuclei (%) [2]: 29%
- Population Tubulin-Different-Phenotype (%) [2]: 36%
- Total Cell Count [2]: 180
- Population Apoptotic (%) [3]: 44%
- Population Fragmented Nuclei (%) [3]: 11%
- Population Healthy Nuclei (%) [3]: 72%
- Population Hoechst High Intensity Objects (%) [3]: 1%
- Population Membrane Permeable-Phenotype (%) [3]: 0%
- Population Mitochondria Different-Phenotype (%) [3]: 5%
- Population Mitotic Cells (%) [3]: 56%
- Population Normal (%) [3]: 98%
- Population Pyknosed Nuclei (%) [3]: 16%
- Population Tubulin-Different-Phenotype (%) [3]: 24%
- Total Cell Count [3]: 153
- Population Apoptotic (%) [4]: 22%
- Population Fragmented Nuclei (%) [4]: 31%
- Population Healthy Nuclei (%) [4]: 43%
- Population Hoechst High Intensity Objects (%) [4]: 7%
- Population Membrane Permeable-Phenotype (%) [4]: 15%
- Population Mitochondria Different-Phenotype (%) [4]: 6%
- Population Mitotic Cells (%) [4]: 77%
- Population Normal (%) [4]: 92%
- Population Pyknosed Nuclei (%) [4]: 25%
- Population Tubulin-Different-Phenotype (%) [4]: 60%
- Total Cell Count [4]: 149
- Population Apoptotic (%) [5]: 31%
- Population Fragmented Nuclei (%) [5]: 13%
- Population Healthy Nuclei (%) [5]: 73%
- Population Hoechst High Intensity Objects (%) [5]: 0%
- Population Membrane Permeable-Phenotype (%) [5]: 2%
- Population Mitochondria Different-Phenotype (%) [5]: 7%
- Population Mitotic Cells (%) [5]: 68%
- Population Normal (%) [5]: 99%
- Population Pyknosed Nuclei (%) [5]: 13%
- Population Tubulin-Different-Phenotype (%) [5]: 22%
- Total Cell Count [5]: 139
- Population Apoptotic (%) [6]: 47%
- Population Fragmented Nuclei (%) [6]: 25%
- Population Healthy Nuclei (%) [6]: 54%
- Population Hoechst High Intensity Objects (%) [6]: 5%
- Population Membrane Permeable-Phenotype (%) [6]: 11%
- Population Mitochondria Different-Phenotype (%) [6]: 5%
- Population Mitotic Cells (%) [6]: 52%
- Population Normal (%) [6]: 94%
- Population Pyknosed Nuclei (%) [6]: 20%
- Population Tubulin-Different-Phenotype (%) [6]: 43%
- Total Cell Count [6]: 173
- Population Apoptotic (%) [7]: 55%
- Population Fragmented Nuclei (%) [7]: 13%
- Population Healthy Nuclei (%) [7]: 74%
- Population Hoechst High Intensity Objects (%) [7]: 4%
- Population Membrane Permeable-Phenotype (%) [7]: 3%
- Population Mitochondria Different-Phenotype (%) [7]: 6%
- Population Mitotic Cells (%) [7]: 44%
- Population Normal (%) [7]: 95%
- Population Pyknosed Nuclei (%) [7]: 12%
- Population Tubulin-Different-Phenotype (%) [7]: 24%
- Total Cell Count [7]: 152
- Population Apoptotic (%) [8]: 38%
- Population Fragmented Nuclei (%) [8]: 27%
- Population Healthy Nuclei (%) [8]: 46%
- Population Hoechst High Intensity Objects (%) [8]: 6%
- Population Membrane Permeable-Phenotype (%) [8]: 12%
- Population Mitochondria Different-Phenotype (%) [8]: 9%
- Population Mitotic Cells (%) [8]: 61%
- Population Normal (%) [8]: 93%
- Population Pyknosed Nuclei (%) [8]: 25%
- Population Tubulin-Different-Phenotype (%) [8]: 61%
- Total Cell Count [8]: 143
- Population Apoptotic (%) [9]: 33%
- Population Fragmented Nuclei (%) [9]: 16%
- Population Healthy Nuclei (%) [9]: 73%
- Population Hoechst High Intensity Objects (%) [9]: 4%
- Population Membrane Permeable-Phenotype (%) [9]: 0%
- Population Mitochondria Different-Phenotype (%) [9]: 3%
- Population Mitotic Cells (%) [9]: 66%
- Population Normal (%) [9]: 95%
- Population Pyknosed Nuclei (%) [9]: 9%
- Population Tubulin-Different-Phenotype (%) [9]: 16%
- Total Cell Count [9]: 129
- Population Apoptotic (%) [10]: 50%
- Population Fragmented Nuclei (%) [10]: 28%
- Population Healthy Nuclei (%) [10]: 57%
- Population Hoechst High Intensity Objects (%) [10]: 3%
- Population Membrane Permeable-Phenotype (%) [10]: 5%
- Population Mitochondria Different-Phenotype (%) [10]: 6%
- Population Mitotic Cells (%) [10]: 50%
- Population Normal (%) [10]: 96%
- Population Pyknosed Nuclei (%) [10]: 14%
- Population Tubulin-Different-Phenotype (%) [10]: 39%
- Total Cell Count [10]: 174
- Population Apoptotic (%) [11]: 53%
- Population Fragmented Nuclei (%) [11]: 22%
- Population Healthy Nuclei (%) [11]: 68%
- Population Hoechst High Intensity Objects (%) [11]: 7%
- Population Membrane Permeable-Phenotype (%) [11]: 2%
- Population Mitochondria Different-Phenotype (%) [11]: 6%
- Population Mitotic Cells (%) [11]: 46%
- Population Normal (%) [11]: 92%
- Population Pyknosed Nuclei (%) [11]: 9%
- Population Tubulin-Different-Phenotype (%) [11]: 27%
- Total Cell Count [11]: 156
- Population Apoptotic (%) [12]: 43%
- Population Fragmented Nuclei (%) [12]: 34%
- Population Healthy Nuclei (%) [12]: 53%
- Population Membrane Permeable-Phenotype (%) [12]: 7%
- Population Mitochondria Different-Phenotype (%) [12]: 7%
- Population Mitotic Cells (%) [12]: 56%
- Population Pyknosed Nuclei (%) [12]: 12%
- Population Tubulin-Different-Phenotype (%) [12]: 64%
- Total Cell Count [12]: 143

Compound: CN(C)c1ccnc2sc3c(=O)n(N4CCCCCC4)cnc3c12
- Population Apoptotic (%) [1]: 42%
- Population Fragmented Nuclei (%) [1]: 17%
- Population Healthy Nuclei (%) [1]: 64%
- Population Hoechst High Intensity Objects (%) [1]: 3%
- Population Membrane Permeable-Phenotype (%) [1]: 1%
- Population Mitochondria Different-Phenotype (%) [1]: 3%
- Population Mitotic Cells (%) [1]: 57%
- Population Normal (%) [1]: 96%
- Population Pyknosed Nuclei (%) [1]: 18%
- Population Tubulin-Different-Phenotype (%) [1]: 29%
- Total Cell Count [1]: 144
- Population Apoptotic (%) [2]: 30%
- Population Fragmented Nuclei (%) [2]: 28%
- Population Healthy Nuclei (%) [2]: 51%
- Population Hoechst High Intensity Objects (%) [2]: 6%
- Population Membrane Permeable-Phenotype (%) [2]: 10%
- Population Mitotic Cells (%) [2]: 70%
- Population Normal (%) [2]: 93%
- Population Pyknosed Nuclei (%) [2]: 19%
- Population Tubulin-Different-Phenotype (%) [2]: 44%
- Total Cell Count [2]: 162
- Population Apoptotic (%) [3]: 44%
- Population Fragmented Nuclei (%) [3]: 14%
- Population Healthy Nuclei (%) [3]: 58%
- Population Hoechst High Intensity Objects (%) [3]: 5%
- Population Membrane Permeable-Phenotype (%) [3]: 1%
- Population Mitochondria Different-Phenotype (%) [3]: 14%
- Population Mitotic Cells (%) [3]: 55%
- Population Normal (%) [3]: 94%
- Population Pyknosed Nuclei (%) [3]: 27%
- Population Tubulin-Different-Phenotype (%) [3]: 75%
- Total Cell Count [3]: 141
- Population Apoptotic (%) [4]: 49%
- Population Fragmented Nuclei (%) [4]: 31%
- Population Healthy Nuclei (%) [4]: 30%
- Population Hoechst High Intensity Objects (%) [4]: 7%
- Population Membrane Permeable-Phenotype (%) [4]: 12%
- Population Mitotic Cells (%) [4]: 50%
- Population Normal (%) [4]: 92%
- Population Pyknosed Nuclei (%) [4]: 38%
- Total Cell Count [4]: 145
- Population Apoptotic (%) [5]: 48%
- Population Fragmented Nuclei (%) [5]: 11%
- Population Healthy Nuclei (%) [5]: 67%
- Population Hoechst High Intensity Objects (%) [5]: 3%
- Population Membrane Permeable-Phenotype (%) [5]: 0%
- Population Mitochondria Different-Phenotype (%) [5]: 3%
- Population Mitotic Cells (%) [5]: 51%
- Population Normal (%) [5]: 96%
- Population Pyknosed Nuclei (%) [5]: 21%
- Population Tubulin-Different-Phenotype (%) [5]: 27%
- Total Cell Count [5]: 143
- Population Apoptotic (%) [6]: 50%
- Population Fragmented Nuclei (%) [6]: 24%
- Population Healthy Nuclei (%) [6]: 55%
- Population Hoechst High Intensity Objects (%) [6]: 2%
- Population Membrane Permeable-Phenotype (%) [6]: 10%
- Population Mitochondria Different-Phenotype (%) [6]: 2%
- Population Mitotic Cells (%) [6]: 50%
- Population Normal (%) [6]: 97%
- Population Pyknosed Nuclei (%) [6]: 19%
- Population Tubulin-Different-Phenotype (%) [6]: 49%
- Total Cell Count [6]: 146
- Population Apoptotic (%) [7]: 57%
- Population Fragmented Nuclei (%) [7]: 13%
- Population Healthy Nuclei (%) [7]: 58%
- Population Hoechst High Intensity Objects (%) [7]: 5%
- Population Membrane Permeable-Phenotype (%) [7]: 0%
- Population Mitochondria Different-Phenotype (%) [7]: 18%
- Population Mitotic Cells (%) [7]: 42%
- Population Normal (%) [7]: 94%
- Population Pyknosed Nuclei (%) [7]: 28%
- Population Tubulin-Different-Phenotype (%) [7]: 63%
- Total Cell Count [7]: 130
- Population Apoptotic (%) [8]: 30%
- Population Fragmented Nuclei (%) [8]: 35%
- Population Healthy Nuclei (%) [8]: 41%
- Population Hoechst High Intensity Objects (%) [8]: 8%
- Population Membrane Permeable-Phenotype (%) [8]: 22%
- Population Mitochondria Different-Phenotype (%) [8]: 24%
- Population Mitotic Cells (%) [8]: 69%
- Population Normal (%) [8]: 91%
- Population Pyknosed Nuclei (%) [8]: 22%
- Population Tubulin-Different-Phenotype (%) [8]: 85%
- Total Cell Count [8]: 128
- Population Apoptotic (%) [9]: 64%
- Population Fragmented Nuclei (%) [9]: 19%
- Population Healthy Nuclei (%) [9]: 70%
- Population Hoechst High Intensity Objects (%) [9]: 2%
- Population Membrane Permeable-Phenotype (%) [9]: 0%
- Population Mitochondria Different-Phenotype (%) [9]: 0%
- Population Mitotic Cells (%) [9]: 35%
- Population Normal (%) [9]: 97%
- Population Pyknosed Nuclei (%) [9]: 10%
- Population Tubulin-Different-Phenotype (%) [9]: 30%
- Total Cell Count [9]: 143
- Population Apoptotic (%) [10]: 36%
- Population Fragmented Nuclei (%) [10]: 36%
- Population Healthy Nuclei (%) [10]: 49%
- Population Hoechst High Intensity Objects (%) [10]: 3%
- Population Membrane Permeable-Phenotype (%) [10]: 6%
- Population Mitochondria Different-Phenotype (%) [10]: 2%
- Population Mitotic Cells (%) [10]: 63%
- Population Normal (%) [10]: 96%
- Population Pyknosed Nuclei (%) [10]: 14%
- Population Tubulin-Different-Phenotype (%) [10]: 41%
- Total Cell Count [10]: 157
- Population Apoptotic (%) [11]: 73%
- Population Fragmented Nuclei (%) [11]: 22%
- Population Healthy Nuclei (%) [11]: 47%
- Population Hoechst High Intensity Objects (%) [11]: 8%
- Population Membrane Permeable-Phenotype (%) [11]: 0%
- Population Mitochondria Different-Phenotype (%) [11]: 25%
- Population Mitotic Cells (%) [11]: 26%
- Population Normal (%) [11]: 91%
- Population Pyknosed Nuclei (%) [11]: 30%
- Population Tubulin-Different-Phenotype (%) [11]: 76%
- Total Cell Count [11]: 138
- Population Apoptotic (%) [12]: 50%
- Population Fragmented Nuclei (%) [12]: 47%
- Population Healthy Nuclei (%) [12]: 42%
- Population Hoechst High Intensity Objects (%) [12]: 6%
- Population Membrane Permeable-Phenotype (%) [12]: 19%
- Population Mitochondria Different-Phenotype (%) [12]: 13%
- Population Mitotic Cells (%) [12]: 50%
- Population Normal (%) [12]: 93%
- Population Pyknosed Nuclei (%) [12]: 9%
- Population Tubulin-Different-Phenotype (%) [12]: 86%
- Total Cell Count [12]: 131
